Data taken from ChEMBL document CHEMBL2417504, “A fundamental relationship between hydrophobic properties and biological activity for the duocarmycin class of DNA-alkylating antitumor drugs: hydrophobic-binding-driven bonding” (J Med Chem, 2013).
In brackets after ≈: the same amount, converted by molar mass.

Experiments:
[1] = Displacement of ethidium bromide from hairpin 5'AAAAA duplex DNA sequence (unknown origin) at 10 equivalent compound dose after 5 mins by FID assay
[2] = Displacement of ethidium bromide from hairpin 5'AAAAA duplex DNA sequence (unknown origin) at 2 equivalent compound dose after 5 mins by FID assay
[3] = Induction of w794 DNA alkylation (unknown origin) after 2 hrs by densitometric analysis relative to duocarmycin SA
Method in brief: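 Loss of full-length labeled DNA quantified by densitometry of remaining non-alkylated DNA. Relative alkylation efficiency corrected for the 10-fold differences in compound concentrations used.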

[4] = test system: L1210; test: Cytotoxicity against mouse L1210 cells after 72 hrs by phosphatase assay; assay type: functional, cell-based; conditions: L1210, 72 h
Method in brief: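 L1210 mouse lymphocytic leukemia cells seeded at 30,000 cells/mL in DMEM + 10% FBS, 100 μL/well, 24 h at 37 °C, 5% CO2; DMSO serial 10-fold dilutions added, six concentrations over 0–100 nM or 0–1000 nM, duplicate, 72 h.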

[5] = Solubility of the compound in water after 40 hrs; assay type: physicochemical; conditions: for solubility at 40 h: water; for solubility: buffer, 40 h

Row | SMILES | inhibition [1] | inhibition [2] | fold change (FC) [3] | IC50 [4] | solubility at 40 h [5] | solubility [5]
1 | COCCOc1cc2cc(C(=O)N3C[C@@H](CCl)c4c3cc(O)c3[nH]c(C(=O)OC)cc43)[nH]c2c(OCCOC)c1OCCOC | 50% | 10% | 0.9 | 0.037 nM | 740 µg/mL (≈ 1150 µM) | 
2 | COCCOCCOCCOCCOCCOc1cc2cc(C(=O)N3C[C@@H](CCl)c4c3cc(O)c3[nH]c(C(=O)OC)cc43)[nH]c2c(OCCOCCOCCOCCOCCOC)c1OCCOCCOCCOCCOCCOC |  |  | 0.0002 | 370 nM |  | > 12000 µg/mL
3 | COCCOCCOCCOCCOCCOc1c(OC)cc2cc(C(=O)N3C[C@@H](CCl)c4c3cc(O)c3[nH]c(C(=O)OC)cc43)[nH]c2c1OC |  |  |  | 0.25 nM |  | 
4 | COCCOCCOCCOc1c(OC)cc2cc(C(=O)N3C[C@@H](CCl)c4c3cc(O)c3[nH]c(C(=O)OC)cc43)[nH]c2c1OC |  |  |  | 0.07 nM |  | 
5 | COCCOCCOc1c(OC)cc2cc(C(=O)N3C[C@@H](CCl)c4c3cc(O)c3[nH]c(C(=O)OC)cc43)[nH]c2c1OC |  |  |  | 0.035 nM |  | 
6 | COCCOCCOCCOCCOc1cc2cc(C(=O)N3C[C@@H](CCl)c4c3cc(O)c3[nH]c(C(=O)OC)cc43)[nH]c2c(OCCOCCOCCOCCOC)c1OCCOCCOCCOCCOC |  |  | 0.001 | 35 nM |  | > 19000 µg/mL
7 | COCCOCCOc1cc2cc(C(=O)N3C[C@@H](CCl)c4c3cc(O)c3[nH]c(C(=O)OC)cc43)[nH]c2c(OCCOCCOC)c1OCCOCCOC | 27% | 0% | 0.08 | 0.26 nM | 2000 µg/mL (≈ 2570 µM) | 
8 | COCCOc1c(OC)cc2cc(C(=O)N3C[C@@H](CCl)c4c3cc(O)c3[nH]c(C(=O)OC)cc43)[nH]c2c1OC |  |  |  | 0.018 nM |  | 
9 | COC(=O)c1cc2c3c(cc(O)c2[nH]1)N(C(=O)c1cc2cc(OC)c(OC)c(OC)c2[nH]1)C[C@H]3CCl | 97% | 53% | 1 | 0.008 nM | 460 µg/mL (≈ 895 µM) | 
10 | COCCOCCOCCOCCOc1c(OC)cc2cc(C(=O)N3C[C@@H](CCl)c4c3cc(O)c3[nH]c(C(=O)OC)cc43)[nH]c2c1OC |  |  |  | 0.11 nM |  | 
11 | COCCOCCOCCOc1cc2cc(C(=O)N3C[C@@H](CCl)c4c3cc(O)c3[nH]c(C(=O)OC)cc43)[nH]c2c(OCCOCCOCCOC)c1OCCOCCOCCOC |  |  | 0.009 | 3.5 nM |  | 80000 µg/mL (≈ 87900 µM)
